Assay outcomes from PubChem.
Hits are enriched below; roughly 3.8% of the tested compounds scored in any of these assays.
CSC inhib: cancer stem cell viability inhibitors, primary screen, luminescence; cancer stem cell-like cells viability; inhibition, % at 7.5 µM; 1.1% of 300,000 active; in the data active = inhibition above about 75%; tested in HMLE shEcad cells
MC4R ag barr: MC4R agonists recruiting beta-arrestin, primary screen, cell-based, luminescence, agonist arm of biased-ligand search; Melanocortin receptor 4 (Homo sapiens), P32245; U2OS MC4R beta-arrestin complementation; percent of melanotan II response, DMSO zero; activation, % at 8.9 µM; 0.98% of 360,000 active; AID 540308, 2011;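 active = activation above a per-plate cutoff, the mean activation of sample wells on that plate plus 3 SD, cut at about 8% in these data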
MC4R antagonist: MC4R antagonists of cAMP signaling, primary screen, cell-based, TR-FRET, antagonist arm of biased-ligand search. MC4R-expressing cells, MTII-stimulated cAMP, LANCE TR-FRET. inhibition, % at 6.5 µM. 0.48% of 360,000 active. Melanocortin receptor 4 (Homo sapiens), P32245;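 active = inhibition above its plate's cutoff, the mean of tested wells on that plate plus 3 SD, cut at about 29% in these data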
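system = U2OS cells with stable human MC4R expression | also added = Melanotan II challenge after compound preincubation | dosing = one concentration, 6.5 µM nominal | incubation = compound 30 min, challenge 1 h, detection 1 h | measured by = TR-FRET with Eu-cAMP and labeled anti-cAMP, 671 nm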
Beta apoptosis: inhibitors of cytokine-induced beta cell apoptosis, primary screen, luminescence | INS-1E cytokine-induced death, ATP luminescence, 48 h; percent of positive-control rescue, neutral wells zero | protection from apoptosis, % (no concentration beside the values) | 0.8% of 300,000 active;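 active = Every replicate reaches about 75%, or at least half do and their mean reaches it too, limit read from the data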;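 also: higher means more ATP so stronger rescue from cytokine killing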
TMEM16A act: TMEM16A chloride channel activators or potentiators, primary screen, cell-based, HTS; HEK293 TMEM16A/YFP-H148Q/I152L, iodide quench fluorescence; stronger effect = lower value; Anoctamin-1 (Mus musculus), Q8BHY3; B-score at 10 µM; 0.3% of 340,000 active;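 active = fluorescence-ratio B-score plate-corrected deviation score at least 3 library SD below zero, with starting fluorescence score within 5 deviations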;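 also: channel opened by trigger with iodide after compound preincubation; score built on the fluorescence ratio of max minus min over baseline; more negative score means more quench and so TMEM16A activation or potentiation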
TMEM16A inh: TMEM16A chloride channel inhibitors, primary screen, cell-based, HTS; HEK293 TMEM16A/YFP iodide influx fluorescence, ionomycin; normalized B-score (activity score, 25-100; higher = stronger inhibition) at 10 µM; AID 588511, 2011; Anoctamin-1 (Mus musculus), Q8BHY3; 1.2% of 310,000 active;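 active = ratio plate-corrected score three or more library SD toward inhibition, starting fluorescence score within five deviations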;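 also: score derived from kinetic fluorescence span divided by baseline fluorescence per well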
MC4R barr ag: MC4R beta-arrestin agonists, retest, confirmation, cell-based, luminescence, U2OS | shares compounds with MC4R ag barr | U2OS MC4R beta-arrestin recruitment; scaled DMSO 0%, Melanotan II 100% | activation, % at 8.9 µM | 31% of 2,400 active | AID 602192, 2012;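 active = mean activation across replicates above the hit cutoff set in the earlier primary screen, cut at about 8% in these data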
MOR-DOR barr ag: agonists of MOR-DOR heterodimerization, counter-screen for MC4R biased agonist project, cell-based, luminescence; activation, % at 9.2 µM; AID 602194, 2012; U2OS PathHunter beta-arrestin, beta-gal luminescence; percent of deltorphin B response, DMSO zero; 5.8% of 2,400 active; shares compounds with MC4R ag barr;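 active = mean activation across replicates exceeds the hit threshold derived in the earlier primary screen, cut at about 18% in these data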
Target sequence (P35372 whole entry, looked up): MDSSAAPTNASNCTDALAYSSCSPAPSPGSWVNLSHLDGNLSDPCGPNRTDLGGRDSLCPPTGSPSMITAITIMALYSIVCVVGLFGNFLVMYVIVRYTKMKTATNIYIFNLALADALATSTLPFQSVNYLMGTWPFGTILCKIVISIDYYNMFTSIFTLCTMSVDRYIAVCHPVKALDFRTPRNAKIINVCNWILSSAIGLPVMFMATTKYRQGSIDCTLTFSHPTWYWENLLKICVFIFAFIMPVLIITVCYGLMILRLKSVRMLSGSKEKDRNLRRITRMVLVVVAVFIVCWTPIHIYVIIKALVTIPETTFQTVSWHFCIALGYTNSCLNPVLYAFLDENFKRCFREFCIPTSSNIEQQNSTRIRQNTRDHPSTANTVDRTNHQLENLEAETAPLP
Target sequence (P41143 whole entry, looked up): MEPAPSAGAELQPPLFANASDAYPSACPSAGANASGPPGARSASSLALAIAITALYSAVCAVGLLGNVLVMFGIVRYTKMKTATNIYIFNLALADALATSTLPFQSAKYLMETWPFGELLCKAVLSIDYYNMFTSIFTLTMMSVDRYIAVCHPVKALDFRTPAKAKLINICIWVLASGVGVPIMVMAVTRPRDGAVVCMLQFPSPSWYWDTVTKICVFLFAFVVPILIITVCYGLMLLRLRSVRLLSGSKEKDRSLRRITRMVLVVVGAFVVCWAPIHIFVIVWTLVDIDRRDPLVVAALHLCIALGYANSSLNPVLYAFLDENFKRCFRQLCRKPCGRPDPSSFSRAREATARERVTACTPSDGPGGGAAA
TMEM16A reconf: TMEM16A chloride channel inhibitors, confirmation, cell-based, re-confirmation. shares compounds with TMEM16A inh. HEK293 TMEM16A/YFP-H148Q, iodide quench fluorescence; ionomycin added to raise cell calcium. inhibition, % at 10 µM. 39% of 2,300 active;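 active = mean duplicate percent inhibition, scaled so buffer wells are 0 and the reference blocker 100, over three buffer SD above buffer mean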
HEK293 Ca mobil: calcium mobilization in TMEM16A/YFP HEK293 cells, confirmation, counter-screen for TMEM16A inhibitor project | shares compounds with TMEM16A inh | Fluo4 calcium mobilization | calcium response (% of ionomycin), % at 10 µM | 2% of 2,300 active | AID 652231, 2013;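 active = duplicate-averaged calcium signal over 20% of the ionomycin maximum, relative to buffer baseline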;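 also: each well's signal is peak minus trough fluorescence divided by its pre-addition baseline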
Parental YFP cnt: iodide YFP quench changes in parental YFP-HEK293, counter-screen for TMEM16A inhibitor project, cell-based | shares compounds with TMEM16A inh | ionomycin | YFP ratio F(max-min)/F0 at 10 µM | 2,300 tested, under 10 active | AID 652233, 2013;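 active = yellow fluorescent protein signal ratio exceeding the buffer control mean by over 5 SD of those controls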;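 also: ratio is mean of duplicate wells from kinetic YFP trace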
ClC-1 rat inh: ClC-1 chloride channel inhibition, selectivity assay for TMEM16A inhibitor project, cell-based, voltage-dependent ClC-1; shares compounds with TMEM16A inh; CHO ClC-1-YFP, iodide influx fluorescence quench; iodide control reads 0, buffer control 100; ratio percent, % at 10 µM; 2,300 tested, under 10 active;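 active = duplicate-mean ratio percent above the mean of iodide-only control wells, which defines zero, plus 5 of their SD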;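 also: higher percent means stronger block of ClC-1 iodide influx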
Hits are given with their value; - = inactive; ? = inconclusive; . = not tested or not shown.

SMILES	CSC inhib	MC4R ag barr	MC4R antagonist	Beta apoptosis	TMEM16A act	TMEM16A inh	TMEM16A reconf	HEK293 Ca mobil	Parental YFP cnt	ClC-1 rat inh	others
COc1cc(-c2cc(NC=O)c3ncc(-c4cccc(C(=O)N(C)C)c4)n3c2)cc(OC)c1OC	.	-	-	.	.	.	.	.	.	.
CN(CC(=O)Nc1cccc(S(=O)(=O)N2CCOCC2)c1)CC(=O)Nc1ccc(Cl)c(C(F)(F)F)c1	-	-	-	-	-	25	-	-	-	-
NC(CCc1ccccc1)c1csc(Nc2ccc(C(F)(F)F)cn2)n1 (centres undefined)	.	17.0	-	.	.	.	.	.	.	.	MC4R barr ag=-;MOR-DOR barr ag=-
COc1cc(/C=N/NC(=O)c2cccc(NC(=O)c3ccccc3C)c2)ccc1O	-	-	-	.	-	-	.	.	.	.
CC(=O)N(/N=C1\Sc2ccccc2C1=O)c1cccc(C)c1	-	-	-	-	-	-	-	-	-	-
Oc1ccc(Nc2nc(NCC3CCCO3)c3ccccc3n2)cc1 (centres undefined)	.	-	-	.	-	.	.	.	.	.
Cc1ccc(NC(=O)/C(C#N)=C/c2ccc(C)s2)c(C)c1	-	18	-	-	-	-	-	-	-	-	MC4R barr ag=-;MOR-DOR barr ag=-
O=C(COc1ccccc1)NNc1nc2c(F)cc(F)cc2s1	-	-	-	-	-	-	.	.	.	.
CN(C)c1ccc(CN(C(=O)COc2ccccc2)C2CCS(=O)(=O)C2)cc1 (centres undefined)	-	-	-	-	-	-	.	.	.	.
CCCCOC(=O)c1ccc(NC(=O)c2ccccc2OC)cc1	-	-	-	-	-	100	35.5%	-	-	-
CCCC(C)CO (centres undefined)	-	-	-	-	-	.	.	.	.	.
Cc1ccc(C)c(NC(=O)CSc2sc3c(O)cc(=O)[nH]c3c2C#N)c1	-	-	-	-	-	-	-	-	-	-
CC(C)Cc1nc(N2CCN(C(=O)c3ccco3)CC2)c(C#N)c2c1CCC2	-	-	-	-	-	25	-	-	-	-
COC(=O)[C@H](CC(C)C)NC(=O)NC1CCCCC1C (some centres undefined)	-	-	-	-	-	25	-	-	-	-
CCN(CC)c1nc(OCCNC(=O)Nc2ccccc2)nc(N(CC)CC)n1	-	13	-	-	-	100	20%	-	-	-	MC4R barr ag=-;MOR-DOR barr ag=-
Cc1cccc(OCCSCc2nc3ccccc3[nH]2)c1	-	-	-	-	-	-	.	.	.	.
O=C(NCc1ccccc1)c1ccc(S(=O)(=O)NCc2ccco2)cc1	-	-	-	-	-	-	.	.	.	.
O=C(N/N=C/c1ccc(O)cc1)c1ccc(COc2cc(Cl)ccc2Cl)o1	-	26	-	-	-5.6	25	-	-	-	-	MC4R barr ag=40;MOR-DOR barr ag=-
O=C(Nc1ccc(Cl)cc1)NC1CCCCC1Cc1ccco1 (centres undefined)	-	-	-	.	-	100	42%	-	-	-
Cc1ccc(Cn2cc(SCC(=O)Nc3nccs3)c3ccccc32)cc1	-	-	-	-	-	-	.	.	.	.
CCCCCCCC/C=C\CCCCCCCC(=O)NCCc1ccc(O)c(O)c1	100	9.8	-	?	-	-	.	.	.	.	MC4R barr ag=-;MOR-DOR barr ag=-
C[C@H](CO)N1C[C@H](C)[C@@H](CN(C)Cc2ccccc2)Oc2c(NS(=O)(=O)c3cn(C)cn3)cccc2C1=O	-	-	-	-	-	.	.	.	.	.
CCC(=O)NCc1cc(-c2nn(C)c(=O)c3ccccc23)ccc1C	-	-	-	-	-	-	.	.	.	.
CCN(Cc1ccccc1)S(=O)(=O)c1ccc2oc(C(=O)O)c(C)c2c1	-	-	-	-	-	25	-	-	-	-
CCCC(=O)c1ccc(N2CCN(C(=O)c3ccccc3)CC2)c(F)c1	-	-	-	-	-	25	-	-	-	-
SMILES	CSC inhib	MC4R ag barr	MC4R antagonist	Beta apoptosis	TMEM16A act	TMEM16A inh	TMEM16A reconf	HEK293 Ca mobil	Parental YFP cnt	ClC-1 rat inh	others
O=C(NC(c1ccc2c(c1)OCO2)c1ccccn1)C1CCN(CCOc2ccccc2)CC1 (centres undefined)	.	-	-	.	.	.	.	.	.	.
CC1(C)Cc2ccccc2-c2nnc(SCC(=O)N3CCc4ccccc43)n21	-	-	-	-	.	-	.	.	.	.
NC(Cc1ccc(C(F)(F)F)cc1)c1csc(NC(=O)Nc2ccccc2)n1 (centres undefined)	.	18.9	-	.	.	.	.	.	.	.	MC4R barr ag=19.3;MOR-DOR barr ag=-
O=C(CN1C(=O)C2CCCCC2C1=O)NC1CCCc2ccccc21 (centres undefined)	.	-	-	.	-	.	.	.	.	.
Cc1nn(CC(=O)N(C)Cc2ccccc2)c(=O)c2cccn12	-	-	-	-	-	-	.	.	.	.
O=C(Nc1ccc2nc3n(c(=O)c2c1)CCCCC3)c1cc([N+](=O)[O-])ccc1F	?	-	-	-	-	-	.	.	.	.
CCOC(=O)C1CCCN(c2ncnc3c2oc2ccccc23)C1 (centres undefined)	-	-	-	-	-	100	28.5%	-	-	-
CC(NS(=O)(=O)c1ccc2c(c1)CC(C)N2C(=O)C1CC1)c1ccccc1 (centres undefined)	-	-	-	-	-	-	.	.	.	.
CCCC(=O)NC(c1ccc(N(C)C)cc1)c1c(O)ccc2ccccc12 (centres undefined)	-	-	-	-	-	-	.	.	.	.
Cc1cccc(Cn2cc3c(=O)n(Cc4cccc(F)c4)nc-3c3ccccc32)c1	-	17	-	-	-	-	.	.	.	.	MC4R barr ag=-;MOR-DOR barr ag=-
